What was measured:
[1] = target: SRSF protein kinase 2 (Homo sapiens) (UniProt P78362); assay: Inhibition of wild-type human full length SRPK2 (M1 to S686 residues) expressed in Escherichia coli BL21 assessed as residual activity at 1000 nM after 30 mins by Kinomescan method relative to control
[2] = target: Dual specificity tyrosine-phosphorylation-regulated kinase 2 (Homo sapiens) (UniProt Q92630); assay: Inhibition of wild-type human full length DYRK2 (M1 to S528 residues) expressed in HEK293 cells assessed as residual activity at 1000 nM after 30 mins by Kinomescan method relative to control; format: cell-based
In short: (§1)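 Single-concentration screen at 1 µM across a 456-kinase KINOMEscan panel. The read-out is Percent Control for each kinase.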

[3] = target: Mitogen-activated protein kinase 9 (Homo sapiens) (UniProt P45984); assay: Inhibition of wild-type human full length JNK2 (M1 to Q382 residues) expressed in HEK293 cells assessed as residual activity at 1000 nM after 30 mins by Kinomescan method relative to control; format: cell-based; in short: as §1
Mitogen-activated protein kinase 9 (Homo sapiens), sequence (P45984 whole entry, looked up, the tested form may be a part): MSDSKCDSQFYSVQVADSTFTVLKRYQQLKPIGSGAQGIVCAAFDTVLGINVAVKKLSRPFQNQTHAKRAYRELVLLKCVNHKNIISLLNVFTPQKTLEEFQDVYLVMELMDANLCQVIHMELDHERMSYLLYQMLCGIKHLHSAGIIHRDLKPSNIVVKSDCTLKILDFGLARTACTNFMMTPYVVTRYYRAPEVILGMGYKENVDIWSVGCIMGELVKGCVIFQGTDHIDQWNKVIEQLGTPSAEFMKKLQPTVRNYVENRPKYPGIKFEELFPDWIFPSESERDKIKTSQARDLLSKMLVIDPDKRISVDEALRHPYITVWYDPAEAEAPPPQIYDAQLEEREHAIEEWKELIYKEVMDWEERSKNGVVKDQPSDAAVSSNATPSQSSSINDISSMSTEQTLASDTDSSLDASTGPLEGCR

[4] = target: Mitogen-activated protein kinase 12 (Homo sapiens) (UniProt P53778); assay: Inhibition of wild-type human full length p38-gamma (M1 to L367 residues) expressed in HEK293 cells assessed as residual activity at 1000 nM after 30 mins by Kinomescan method relative to control; format: cell-based
Mitogen-activated protein kinase 12 (Homo sapiens), sequence (P53778 whole entry, the tested form may be a part): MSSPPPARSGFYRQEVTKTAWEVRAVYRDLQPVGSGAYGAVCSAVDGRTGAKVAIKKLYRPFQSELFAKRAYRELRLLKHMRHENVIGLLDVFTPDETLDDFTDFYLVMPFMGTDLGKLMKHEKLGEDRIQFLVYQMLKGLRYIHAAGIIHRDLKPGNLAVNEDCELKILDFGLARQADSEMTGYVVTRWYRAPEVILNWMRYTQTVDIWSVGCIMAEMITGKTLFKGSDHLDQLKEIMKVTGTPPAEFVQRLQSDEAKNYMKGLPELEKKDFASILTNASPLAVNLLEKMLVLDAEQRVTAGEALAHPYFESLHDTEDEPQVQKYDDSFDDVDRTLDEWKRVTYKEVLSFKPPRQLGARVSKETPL

[5] = target: Mitogen-activated protein kinase kinase kinase 11 (Homo sapiens) (UniProt Q16584); assay: Inhibition of wild-type human partial length MLK3 (I77 to W399 residues) expressed in Escherichia coli BL21 assessed as residual activity at 1000 nM after 30 mins by Kinomescan method relative to control
[6] = target: 1-phosphatidylinositol 3-phosphate 5-kinase (Homo sapiens) (UniProt Q9Y2I7); assay: Inhibition of wild-type human partial length PIKFYVE (F1512 to C2098 residues) expressed in HEK293 cells assessed as residual activity at 1000 nM after 30 mins by Kinomescan method relative to control; format: cell-based
[7] = target: Death-associated protein kinase 3 (Homo sapiens) (UniProt O43293); assay: Inhibition of wild-type human partial length DAPK3 (M1 to A277 residues) expressed in Escherichia coli BL21 assessed as residual activity at 1000 nM after 30 mins by Kinomescan method relative to control
Death-associated protein kinase 3 (Homo sapiens), sequence (O43293 whole entry, looked up, the tested form may be a part): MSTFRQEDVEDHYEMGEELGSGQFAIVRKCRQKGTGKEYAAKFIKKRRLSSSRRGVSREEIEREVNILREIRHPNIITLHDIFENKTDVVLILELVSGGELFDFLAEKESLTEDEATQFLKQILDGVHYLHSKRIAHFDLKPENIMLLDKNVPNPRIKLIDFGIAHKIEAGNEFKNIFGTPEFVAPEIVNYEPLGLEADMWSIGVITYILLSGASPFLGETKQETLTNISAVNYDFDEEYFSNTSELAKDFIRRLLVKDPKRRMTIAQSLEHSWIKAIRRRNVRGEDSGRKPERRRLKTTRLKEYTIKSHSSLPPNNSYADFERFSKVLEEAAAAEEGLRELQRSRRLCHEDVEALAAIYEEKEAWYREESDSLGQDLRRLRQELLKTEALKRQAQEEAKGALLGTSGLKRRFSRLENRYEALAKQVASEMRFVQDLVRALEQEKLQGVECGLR

[8] = target: Tyrosine-protein kinase JAK1 (Homo sapiens) (UniProt P23458); assay: Inhibition of wild-type human partial length JAK1 JH1 catalytic domain (V856 to K1154 residues) expressed in Escherichia coli BL21 assessed as residual activity at 1000 nM after 30 mins by Kinomescan method relative to control
Tyrosine-protein kinase JAK1 (Homo sapiens), sequence (P23458 whole entry, the tested form may be a part): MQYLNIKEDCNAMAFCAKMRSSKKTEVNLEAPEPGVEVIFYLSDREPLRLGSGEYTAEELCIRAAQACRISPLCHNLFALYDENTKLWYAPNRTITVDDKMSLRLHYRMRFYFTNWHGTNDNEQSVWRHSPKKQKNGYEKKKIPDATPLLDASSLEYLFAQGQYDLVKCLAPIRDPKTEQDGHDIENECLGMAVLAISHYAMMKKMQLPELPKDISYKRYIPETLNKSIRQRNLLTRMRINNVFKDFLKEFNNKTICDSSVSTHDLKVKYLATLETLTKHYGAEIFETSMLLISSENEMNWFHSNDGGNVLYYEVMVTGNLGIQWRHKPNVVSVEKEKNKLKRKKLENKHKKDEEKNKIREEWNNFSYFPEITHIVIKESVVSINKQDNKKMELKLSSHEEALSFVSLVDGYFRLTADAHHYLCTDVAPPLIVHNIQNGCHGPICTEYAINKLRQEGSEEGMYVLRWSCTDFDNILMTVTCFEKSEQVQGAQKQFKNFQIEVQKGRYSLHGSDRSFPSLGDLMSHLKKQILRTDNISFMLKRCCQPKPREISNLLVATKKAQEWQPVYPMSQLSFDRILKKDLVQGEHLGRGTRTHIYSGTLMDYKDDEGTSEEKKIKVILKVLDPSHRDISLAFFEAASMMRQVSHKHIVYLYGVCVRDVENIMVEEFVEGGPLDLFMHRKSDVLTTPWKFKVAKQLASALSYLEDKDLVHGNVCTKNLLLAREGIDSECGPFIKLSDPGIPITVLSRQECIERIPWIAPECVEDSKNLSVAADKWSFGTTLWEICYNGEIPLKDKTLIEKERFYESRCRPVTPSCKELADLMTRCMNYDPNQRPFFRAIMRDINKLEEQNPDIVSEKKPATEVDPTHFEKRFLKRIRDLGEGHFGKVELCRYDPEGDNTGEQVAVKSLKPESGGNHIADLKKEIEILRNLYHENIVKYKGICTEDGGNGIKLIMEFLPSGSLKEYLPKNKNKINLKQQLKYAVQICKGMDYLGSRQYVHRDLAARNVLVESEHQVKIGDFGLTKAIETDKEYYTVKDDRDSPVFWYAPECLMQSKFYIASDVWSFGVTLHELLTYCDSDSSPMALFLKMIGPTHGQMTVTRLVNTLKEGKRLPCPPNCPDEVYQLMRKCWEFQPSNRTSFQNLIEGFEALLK

[9] = target: Mitogen-activated protein kinase kinase kinase 9 (Homo sapiens) (UniProt P80192); assay: Inhibition of wild-type human partial length MLK1 (V88 to W426 residues) expressed in Escherichia coli BL21 assessed as residual activity at 1000 nM after 30 mins by Kinomescan method relative to control
[10] = tested on: Tyrosine-protein kinase ABL1 (Homo sapiens), P00519 [Q252H]; assay: Inhibition of human non-phosphorylated ABL1 Q252H mutant (S229 to K512 residues) expressed in HEK293 cells assessed as residual activity at 1000 nM after 30 mins by Kinomescan method relative to control; format: cell-based
In short: (§2)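 KINOMEscan binding panel of 456 kinases, with the test compound at a single concentration of 1 µM. Read-out is Percent Control.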

[11] = target: Membrane-associated tyrosine- and threonine-specific cdc2-inhibitory kinase (Homo sapiens) (UniProt Q99640); assay: Inhibition of wild-type human partial length PKMYT1 (A88 to G366 residues) expressed in Escherichia coli BL21 assessed as residual activity at 1000 nM after 30 mins by Kinomescan method relative to control
[12] = target: Casein kinase I isoform gamma-3 (Homo sapiens) (UniProt Q9Y6M4); assay: Inhibition of wild-type human full length CSNK1G3 (M1 to K447 residues) expressed in Escherichia coli BL21 assessed as residual activity at 1000 nM after 30 mins by Kinomescan method relative to control
In short: (§3)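 Single-point screen at a fixed 1 µM, run within a 456-kinase DiscoveRx KINOMEscan panel. Each kinase's read-out is Percent Control, i.e. signal relative to a control without compound. Hits were scored by a Percent Control < 35 cut-off, and an S(35) selectivity score was calculated across the non-mutant kinases.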

[13] = tested on: Mast/stem cell growth factor receptor Kit (Homo sapiens), P10721 [D816H]; assay: Inhibition of human partial length KIT D816H mutant (I571 to D952 residues) expressed in HEK293 cells assessed as residual activity at 1000 nM after 30 mins by Kinomescan method relative to control; format: cell-based; in short: as §2
Mast/stem cell growth factor receptor Kit (Homo sapiens), P10721 [D816H], sequence (P10721 whole entry D816H, the tested form may be a part): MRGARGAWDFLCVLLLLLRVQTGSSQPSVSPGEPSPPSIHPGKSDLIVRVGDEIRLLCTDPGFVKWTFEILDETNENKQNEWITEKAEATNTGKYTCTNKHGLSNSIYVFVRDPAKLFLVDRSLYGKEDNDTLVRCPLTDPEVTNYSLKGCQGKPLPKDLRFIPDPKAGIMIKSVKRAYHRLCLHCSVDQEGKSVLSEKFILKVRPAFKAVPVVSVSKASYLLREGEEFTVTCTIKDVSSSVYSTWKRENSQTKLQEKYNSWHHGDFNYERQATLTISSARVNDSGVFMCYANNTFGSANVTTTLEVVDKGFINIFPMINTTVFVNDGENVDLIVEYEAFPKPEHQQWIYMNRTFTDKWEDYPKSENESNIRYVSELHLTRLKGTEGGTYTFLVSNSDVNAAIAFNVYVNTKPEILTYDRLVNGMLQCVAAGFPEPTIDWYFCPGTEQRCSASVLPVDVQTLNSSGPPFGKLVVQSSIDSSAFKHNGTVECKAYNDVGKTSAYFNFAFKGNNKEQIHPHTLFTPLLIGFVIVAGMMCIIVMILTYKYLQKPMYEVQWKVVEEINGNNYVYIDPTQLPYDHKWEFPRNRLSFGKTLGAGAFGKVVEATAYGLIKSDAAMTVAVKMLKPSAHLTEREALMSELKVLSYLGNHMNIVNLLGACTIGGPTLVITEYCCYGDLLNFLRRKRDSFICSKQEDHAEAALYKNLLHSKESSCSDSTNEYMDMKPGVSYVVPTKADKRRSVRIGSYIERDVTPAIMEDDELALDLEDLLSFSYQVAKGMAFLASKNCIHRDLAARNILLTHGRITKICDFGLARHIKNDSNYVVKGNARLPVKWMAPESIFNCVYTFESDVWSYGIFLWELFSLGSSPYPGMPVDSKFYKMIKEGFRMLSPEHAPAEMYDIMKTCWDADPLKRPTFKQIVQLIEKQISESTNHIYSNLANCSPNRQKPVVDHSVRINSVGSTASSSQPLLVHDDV

[14] = target: Mitogen-activated protein kinase kinase kinase 15 (Homo sapiens) (UniProt Q6ZN16); assay: Inhibition of wild-type human partial length MAP3K15 (T625 to L932 residues) expressed in HEK293 cells assessed as residual activity at 1000 nM after 30 mins by Kinomescan method relative to control; format: cell-based
[15] = target: Tyrosine-protein kinase BTK (Homo sapiens) (UniProt Q06187); assay: Inhibition of wild-type human full length BTK (M1 to S659 residues) expressed in HEK293 cells assessed as residual activity at 1000 nM after 30 mins by Kinomescan method relative to control; format: cell-based; in short: as §3
[16] = tested on: Proto-oncogene tyrosine-protein kinase receptor Ret (Homo sapiens), P07949 [V804L]; assay: Inhibition of human partial length RET V804L mutant (E713 to D1014 residues) expressed in Escherichia coli BL21 assessed as residual activity at 1000 nM after 30 mins by Kinomescan method relative to control; in short: as §3
[17] = target: Wee1-like protein kinase (Homo sapiens) (UniProt P30291); assay: Inhibition of wild-type human partial length WEE1 (M291 to K575 residues) expressed in Escherichia coli BL21 assessed as residual activity at 1000 nM after 30 mins by Kinomescan method relative to control
[18] = target: Mitogen-activated protein kinase kinase kinase 14 (Homo sapiens) (UniProt Q99558); assay: Inhibition of wild-type human partial length NIK (L318 to P947 residues) expressed in HEK293 cells assessed as residual activity at 1000 nM after 30 mins by Kinomescan method relative to control; format: cell-based
Mitogen-activated protein kinase kinase kinase 14 (Homo sapiens), sequence (Q99558 whole entry, looked up, the tested form may be a part): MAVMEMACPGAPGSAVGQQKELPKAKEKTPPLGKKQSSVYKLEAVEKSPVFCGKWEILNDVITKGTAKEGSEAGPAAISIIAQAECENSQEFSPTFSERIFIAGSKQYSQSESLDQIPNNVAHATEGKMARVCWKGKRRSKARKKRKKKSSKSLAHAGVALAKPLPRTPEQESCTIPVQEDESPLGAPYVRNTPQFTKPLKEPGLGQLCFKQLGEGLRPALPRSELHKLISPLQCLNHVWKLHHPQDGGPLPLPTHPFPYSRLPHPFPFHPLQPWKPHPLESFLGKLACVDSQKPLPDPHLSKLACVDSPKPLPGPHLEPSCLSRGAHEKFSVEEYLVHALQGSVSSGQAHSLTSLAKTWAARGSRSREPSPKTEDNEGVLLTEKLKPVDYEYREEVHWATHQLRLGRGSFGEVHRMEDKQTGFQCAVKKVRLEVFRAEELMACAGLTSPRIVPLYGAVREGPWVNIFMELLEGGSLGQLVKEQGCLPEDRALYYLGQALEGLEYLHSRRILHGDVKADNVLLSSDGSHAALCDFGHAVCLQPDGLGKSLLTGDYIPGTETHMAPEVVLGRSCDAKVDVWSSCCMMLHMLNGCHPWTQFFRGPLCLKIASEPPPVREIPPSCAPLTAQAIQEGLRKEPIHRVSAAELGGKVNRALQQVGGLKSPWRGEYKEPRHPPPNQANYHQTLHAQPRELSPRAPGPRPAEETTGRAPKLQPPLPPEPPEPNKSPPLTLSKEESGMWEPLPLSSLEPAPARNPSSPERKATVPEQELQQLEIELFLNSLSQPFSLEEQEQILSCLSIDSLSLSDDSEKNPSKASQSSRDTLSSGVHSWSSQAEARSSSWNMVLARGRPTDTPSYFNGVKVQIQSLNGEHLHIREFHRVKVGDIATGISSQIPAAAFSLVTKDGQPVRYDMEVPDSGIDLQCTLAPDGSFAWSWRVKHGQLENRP

[19] = target: Mitogen-activated protein kinase 15 (Homo sapiens) (UniProt Q8TD08); assay: Inhibition of wild-type human partial length ERK8 (M1 to P437 residues) expressed in Escherichia coli BL21 assessed as residual activity at 1000 nM after 30 mins by Kinomescan method relative to control
[20] = target: Myotonin-protein kinase (Homo sapiens) (UniProt Q09013); assay: Inhibition of wild-type human partial length DMPK (V47 to V415 residues) expressed in Escherichia coli BL21 assessed as residual activity at 1000 nM after 30 mins by Kinomescan method relative to control
Myotonin-protein kinase (Homo sapiens), sequence (Q09013 whole entry, the tested form may be a part): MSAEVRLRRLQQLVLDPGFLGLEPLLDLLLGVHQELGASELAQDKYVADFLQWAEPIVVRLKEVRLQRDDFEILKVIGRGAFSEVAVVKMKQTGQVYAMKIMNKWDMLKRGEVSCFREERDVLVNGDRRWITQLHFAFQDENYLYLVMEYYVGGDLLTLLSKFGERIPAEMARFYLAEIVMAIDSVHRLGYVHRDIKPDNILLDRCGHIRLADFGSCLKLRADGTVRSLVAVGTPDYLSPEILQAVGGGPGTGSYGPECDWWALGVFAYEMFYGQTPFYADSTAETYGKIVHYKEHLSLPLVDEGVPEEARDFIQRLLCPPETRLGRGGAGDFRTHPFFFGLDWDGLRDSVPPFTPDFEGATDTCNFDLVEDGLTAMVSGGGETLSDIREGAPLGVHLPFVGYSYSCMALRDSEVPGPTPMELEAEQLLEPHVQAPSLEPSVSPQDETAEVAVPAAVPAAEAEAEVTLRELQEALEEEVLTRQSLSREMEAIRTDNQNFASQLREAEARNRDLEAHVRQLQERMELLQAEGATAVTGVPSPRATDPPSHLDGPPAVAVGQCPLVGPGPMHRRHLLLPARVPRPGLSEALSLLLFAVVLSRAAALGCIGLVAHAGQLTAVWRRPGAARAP

[21] = target: Calcium/calmodulin-dependent protein kinase kinase 2 (Homo sapiens) (UniProt Q96RR4); assay: Inhibition of wild-type human partial length CAMKK2 (D65 to V471 residues) expressed in Escherichia coli BL21 assessed as residual activity at 1000 nM after 30 mins by Kinomescan method relative to control

COc1cc(OC)c(Cl)c(N2Cc3cnc(Nc4ccc(F)cc4)nc3N(C3CCN(C(=O)/C=C/CN(C)C)CC3)C2=O)c1Cl
Activity [1]: 91% | Activity [2]: 100% | Activity [3]: 92% | Activity [4]: 89% | Activity [5]: 83% | Activity [6]: 95% | Activity [7]: 100% | Activity [8]: 93% | Activity [9]: 97% | Activity [10]: 33% | Activity [11]: 100% | Activity [12]: 100% | Activity [13]: 66% | Activity [14]: 100% | Activity [15]: 99% | Activity [16]: 94% | Activity [17]: 100% | Activity [18]: 93% | Activity [19]: 100% | Activity [20]: 100% | Activity [21]: 99%

Source: ChEMBL document CHEMBL4043093, “2-Oxo-3, 4-dihydropyrimido[4, 5-d]pyrimidinyl derivatives as new irreversible pan fibroblast growth factor receptor (FGFR) inhibitors” (Eur J Med Chem, 2017)
